Reference: ChEMBL document CHEMBL2429813, “Phomapyrrolidones A-C, antitubercular alkaloids from the endophytic fungus Phoma sp. NRRL 46751” (J Nat Prod, 2013)
≈ marks a conversion by molar mass, not a printed value. Calls of active or inactive are those of the source. The calls are words filed in the database; no cut-off is given here.

What was measured:
[1] = test system: Mycobacterium tuberculosis; experiment: Antitubecular activity against Mycobacterium tuberculosis […] assessed as growth inhibition after 4 days by microplate Alamar blue assay; assay type: functional; conditions: 96 h
Summary of the method: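 Replicating M. tuberculosis […] cultures in microplate alamar blue (resazurin) format. MIC was read out and reported in μg/mL, with μM in parentheses. Rifampin and isonicotinylhydrazine served as positive controls.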

[2] = test system: Vero; experiment: Cytotoxicity against African green monkey Vero cells after 72 hrs by MTS-PMS assay; assay type: cell-based; conditions: Chlorocebus sabaeus
Summary of the method: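 Vero cells were assayed by MTS-PMS colorimetric read-out, with rifampin as the positive control. The procedure follows an earlier report. Values are given as IC50.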

[3] = test system: MCF7; experiment: Cytotoxicity against human MCF7 cells at 5 uM after 72 hrs by Alamar blue assay; assay type: functional, cell-based
Summary of the method: (§1)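 The human cancer cell panel was assayed by resazurin (alamarBlue) read-out, with 5.0 μM as the highest concentration tested and doxorubicin as the positive control. The procedure follows an earlier report.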

[4] = test system: PC-3M; experiment: Cytotoxicity against human PC3M cells at 5 uM after 72 hrs by Alamar blue assay; assay type: functional, cell-based; summary of the method: as §1
[5] = test system: MDA-MB-231; experiment: Cytotoxicity against human MDA-MB-231 cells at 5 uM after 72 hrs by Alamar blue assay; assay type: functional, cell-based; summary of the method: as §1
[6] = test system: Mycobacterium tuberculosis; experiment: Antitubecular activity against Mycobacterium tuberculosis […] assessed as growth inhibition by low oxygen recovery assay; assay type: functional
Summary of the method: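 Non-replicating M. tuberculosis […] under low-oxygen conditions, with growth assessed on recovery (LORA). Endpoint was MIC, in μg/mL with μM in parentheses. Rifampin and isonicotinylhydrazine were the positive controls.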

[7] = test system: SF-268; experiment: Cytotoxicity against human SF268 cells at 5 uM after 72 hrs by Alamar blue assay; assay type: functional, cell-based; summary of the method: as §1
[8] = test system: NCI-H460; experiment: Cytotoxicity against human NCI-H460 cells at 5 uM after 72 hrs by Alamar blue assay; assay type: functional, cell-based; summary of the method: as §1

Compound	MIC [1] [µg/mL]	IC50 [2] [µM]	Activity [3]	Activity [4]	Activity [5]	MIC [6] [µg/mL]	Activity [7]	Activity [8]
CC1=C[C@@]2(C)C(=C(C)[C@H]3[C@H]4C[C@@H](C)C[C@@H](C)[C@@H]4[C@@H]4Oc5ccc(cc5)C[C@@H]5C(=O)N(C)C(=O)[C@H]5C(=O)[C@H]2[C@H]43)[C@H]1C	> 100	145	inactive	inactive	inactive	> 100	inactive	inactive
NNC(=O)c1ccncc1 [ISONIAZID]	0.03 (≈ 0.219 µM)	–	–	–	–	> 17.5	–	–
CC1=C[C@@]2(C)C(=C(C)[C@H]3[C@H]4C[C@@H](C)C[C@@H](C)[C@@H]4[C@@H]4Oc5ccc(cc5)C[C@H]5C(=O)NC(=O)[C@@H]5C(=O)[C@H]2[C@H]43)[C@H]1C	5.9 (≈ 11.2 µM)	32.4	inactive	inactive	inactive	15.4 (≈ 29.2 µM)	inactive	inactive
CO[C@H]1/C=C/O[C@@]2(C)Oc3c(C)c(O)c4c(O)c(c(/C=N/N5CCN(C)CC5)c(O)c4c3C2=O)NC(=O)/C(C)=C\C=C\[C@H](C)[C@H](O)[C@@H](C)[C@@H](O)[C@@H](C)[C@H](OC(C)=O)[C@@H]1C [RIFAMPIN]	0.07 (≈ 0.0851 µM)	132	–	–	–	0.1 (≈ 0.122 µM)	–	–
CC1=C[C@@]2(C)C(=C(C)[C@H]3[C@H]4C[C@@H](C)C[C@@H](C)[C@@H]4[C@@H]4Oc5ccc(cc5)CC5(O)NC(=O)C6(O[C@H]56)C(=O)[C@H]2[C@H]43)[C@H]1C (some centres not stated)	5.2 (≈ 9.56 µM)	35.7	inactive	inactive	inactive	13.4 (≈ 24.6 µM)	inactive	inactive
CC1=C[C@@]2(C)C(=C(C)[C@H]3[C@H]4C[C@@H](C)C[C@@H](C)[C@@H]4[C@@H]4Oc5ccc(cc5)C[C@@H]5C(=O)NC(=O)[C@H]5C(=O)[C@H]2[C@H]43)[C@H]1C	20.1 (≈ 38.1 µM)	33.6	inactive	inactive	inactive	41.1 (≈ 77.9 µM)	inactive	inactive
